Results on three compounds are retold here after ChEMBL document CHEMBL5143669, “Stapled peptides as scaffolds for developing radiotracers for intracellular targets: Preliminary evaluation of a radioiodinated MDM2-binding stapled peptide in the SJSA-1 osteosarcoma model” (Bioorg Med Chem Lett, 2022).

Broadly, the logD is lipophilicity at a set pH, counting ionised and neutral species. The IC50 is the concentration that gives 50% inhibition. Broadly, the Kd is a measure of binding affinity in units of concentration. A high value points to a looser complex.

The nature of data set [1]: Lipophilicity, logD of the compound using n-octanol and phosphate-buffered saline at pH 7.4 by the shake flask method. In kind it is physicochemical. In short, it runs like this:
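Shake-flask partition of the 125I-labeled peptide between n-octanol and PBS pH 7.4; logD from n = 4.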

Data set [2] is described as follows: Metabolic stability in athymic mouse plasma assessed as intact labeled peptide level at 3.7 MBq, iv after 2 hrs by RP-HPLC. The format is ADME, organism-based. In short, it runs like this:
(§1)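 Tumor-free athymic mice were given 131I-labeled peptide via tail vein. Plasma was collected at 2 and 4 h (n = 2 per time) and analysed by RP-HPLC on an RP-18 column with an ethanol/0.05 M sodium acetate pH 5.5 gradient at 1 mL/min; intact fraction taken as percentage of plasma radioactivity.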

Data set [3] can be described thus: Metabolic stability in athymic mouse plasma assessed as intact labeled peptide level at 3.7 MBq, iv after 4 hrs by RP-HPLC. In kind it is ADME, organism-based. In short, it runs like this:
as §1

The target of data set [4] is T1, E3 ubiquitin-protein ligase Mdm2 (Homo sapiens, UniProt Q00987). In words: Binding affinity to recombinant human MDM2 by using 5-FAM-PMDM6 by fluorescence polarization based assay. In general terms: Fluorescence polarisation rises when a labelled molecule tumbles more slowly, as on binding a larger partner.
For data set [5], the target named is T1, E3 ubiquitin-protein ligase Mdm2. In words: Binding affinity to MDM2 (unknown origin).

T1 sequence (Q00987 whole entry): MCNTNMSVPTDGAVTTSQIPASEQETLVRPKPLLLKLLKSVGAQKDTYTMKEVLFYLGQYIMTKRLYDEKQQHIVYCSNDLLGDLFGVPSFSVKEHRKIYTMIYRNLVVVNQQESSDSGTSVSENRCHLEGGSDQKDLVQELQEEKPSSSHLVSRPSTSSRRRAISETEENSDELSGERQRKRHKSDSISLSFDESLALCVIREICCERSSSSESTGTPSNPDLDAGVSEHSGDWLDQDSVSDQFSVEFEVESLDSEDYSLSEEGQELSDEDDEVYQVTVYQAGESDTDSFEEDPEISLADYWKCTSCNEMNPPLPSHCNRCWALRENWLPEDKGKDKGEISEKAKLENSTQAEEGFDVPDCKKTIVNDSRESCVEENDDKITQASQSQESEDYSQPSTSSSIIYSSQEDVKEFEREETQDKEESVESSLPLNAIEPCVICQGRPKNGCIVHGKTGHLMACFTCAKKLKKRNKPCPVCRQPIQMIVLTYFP

On to `CC(=O)NC(CCCCNC(=O)c1cccc(I)c1)C(=O)NCCCCCC(=O)N[C@H](C(=O)N[C@@H](CO)C(=O)N[C@@H](Cc1ccccc1)C(=O)N[C@@]1(C)CCCCCC/C=C/CCC[C@@](C)(C(=O)N[C@@H](CCC(=O)O)C(=O)N[C@@H](CC(N)=O)C(=O)N[C@@H](Cc2ccccc2)C(N)=O)NC(=O)[C@H](CC(C)C)NC(=O)[C@H](CC(C)C)NC(=O)[C@H](C)NC(=O)[C@H](Cc2c[nH]c3ccccc23)NC(=O)[C@H](Cc2ccc(O)cc2)NC(=O)[C@H](CCC(=O)O)NC1=O)[C@@H](C)O` (stereo not given in full), for which, in data set [1], the logD was 1.45.
As to `CC(=O)NC(CCCCNC(=O)c1cccc([131I])c1)C(=O)NCCCCCC(=O)N[C@H](C(=O)N[C@@H](CO)C(=O)N[C@@H](Cc1ccccc1)C(=O)N[C@@]1(C)CCCCCC/C=C/CCC[C@@](C)(C(=O)N[C@@H](CCC(=O)O)C(=O)N[C@@H](CC(N)=O)C(=O)N[C@@H](Cc2ccccc2)C(N)=O)NC(=O)[C@H](CC(C)C)NC(=O)[C@H](CC(C)C)NC(=O)[C@H](C)NC(=O)[C@H](Cc2c[nH]c3ccccc23)NC(=O)[C@H](Cc2ccc(O)cc2)NC(=O)[C@H](CCC(=O)O)NC1=O)[C@@H](C)O` (stereo not given in full), the Stability in data set [2] came to 68%; in data set [3], 80%.
On to `CC(=O)N[C@@H](CCCCN)C(=O)NCCCCCC(=O)N[C@H](C(=O)N[C@@H](CO)C(=O)N[C@@H](Cc1ccccc1)C(=O)N[C@]1(C)CCCCCC/C=C/CCC[C@@](C)(C(=O)N[C@@H](CCC(=O)O)C(=O)N[C@@H](CC(N)=O)C(=O)N[C@@H](Cc2ccccc2)C(N)=O)NC(=O)[C@H](CC(C)C)NC(=O)[C@H](CC(C)C)NC(=O)[C@H](C)NC(=O)[C@H](Cc2c[nH]c3ccccc23)NC(=O)[C@H](Cc2ccc(O)cc2)NC(=O)[C@H](CCC(=O)O)NC1=O)[C@@H](C)O`, for which, in data set [4], the IC50 was found to be 2.8 nM. Moreover, the Kd in data set [5] came to 15.1 nM.
